Experimental data: ChEMBL document CHEMBL1135898, “Synthesis and antimycobacterial activity of 6-arylpurines: the requirements for the N-9 substituent in active antimycobacterial purines” (J Med Chem, 2002)
Converted amounts (≈) assume the structure as drawn.

Experiments:
[1] = tested on: Mycobacterium tuberculosis; assay: Minimum Inhibitory Concentration against drug-resistant strain of Mycobacterium tuberculosis Erdman; assay type: functional
Procedure, shortened: (§1)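 MICs by microplate alamar blue assay against M. tuberculosis strains resistant to isoniazid (ATCC 35822), rifampin (ATCC 35838), ethambutol, kanamycin or ciprofloxacin, drug-sensitive strain Erdman, and M. avium (ATCC 25291). MIC = minimum concentration giving 90% growth inhibition.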

Mycobacterium avium = assay: Minimum Inhibitory Concentration against drug-resistant strain of Mycobacterium tuberculosis avium; assay type: functional; procedure, shortened: as §1

Clc1nc(-c2ccco2)c2ncn(Cc3ccccc3)c2n1
MIC [1]: 12.5 µg/mL (≈ 40.2 µM)
MIC (Mycobacterium avium): 25 µg/mL (≈ 80.5 µM)
